Data on four compounds can be found in ChEMBL document CHEMBL5634162, “Cyclohexylalanine-Containing α-Helical Amphipathic Peptide Targets Cardiolipin, Rescuing Mitochondrial Dysfunction in Kidney Injury” (J Med Chem, 2024).

For data set [1], the system named is Lipid bilayer. The experiment in a line: Binding affinity to cardiolipin-rich POPC/POPE by fluorescence based analysis. The gist of the method:
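NBD-labelled peptide monomer at 1 μM in PBS, mixed with liposomes of POPC/POPE (2:1) containing 10% CL, with CL-free POPC/POPE liposomes for comparison. Association was followed by NBD fluorescence (ex 467/em 536 nm), n = 3. For dissociation, liposomes were at 100 μM and unlabelled acetylated peptide was added stepwise up to 40 μM, with a 10 min dark incubation before each read.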

Data set [2] concerns Lipid bilayer. The experiment in a line: Binding affinity to DLCL-rich POPC/POPE by fluorescence based analysis.
Data set [3] can be described thus: Drug localization in mitochondria of human HeLa cells at EC50 incubated for 3 hrs by fluorescence based assay. It counts as ADME.

Each structure is given as a SMILES string. The source made the active and inactive calls. The calls are words filed in the database; no cut-off is given here. Where a SMILES comes first, the peptide text is derived from it. Bridges are numbered along the chain shown (N, C = ends). Roman numbers before positions name the chains, in order. [ ]: non-standard residue; d: D form. The star is where a group is joined. 5TAMRA = CN(C)c1ccc2c(c1)Oc1cc(N(C)C)ccc1C21OC(=O)c2cc(C(=O)*)ccc21; Cha = N[C@@H](CC1CCCCC1)C(=O)O

Consider `CC(=O)N[C@@H](CC1CCCCC1)C(=O)N[C@@H](CS)C(=O)N[C@@H](CCCNC(=N)N)C(=O)N[C@@H](CC(C)C)C(=O)N[C@@H](CC1CCCCC1)C(=O)N[C@@H](CCCNC(=N)N)C(=O)N[C@@H](CCCNC(=N)N)C(=O)N[C@@H](CC1CCCCC1)C(=O)N[C@@H](CS)C(=O)N[C@@H](CCCNC(=N)N)C(N)=O` (Ac-[Cha]CRL[Cha]RR[Cha]CR-NH2), for which the outcome in the data set on Lipid bilayer [1] and with Lipid bilayer [2] was Active.

For the compound `CC(=O)N[C@@H](CC1CCCCC1)C(=O)N[C@H]1CSSC[C@@H](C(=O)N[C@@H](CCCNC(=N)N)C(N)=O)NC(=O)[C@H](CC2CCCCC2)NC(=O)[C@H](CCCNC(=N)N)NC(=O)[C@H](CCCNC(=N)N)NC(=O)[C@H](CC(C)C)NC(=O)[C@H](CC2CCCCC2)NC(=O)[C@H](CCCNC(=N)N)NC(=O)[C@@H](NC(=O)[C@H](CC2CCCCC2)NC(=O)c2ccc3c(c2)C(=O)OC32c3ccc(N(C)C)cc3Oc3cc(N(C)C)ccc32)CSSC[C@@H](C(=O)N[C@@H](CCCNC(=N)N)C(N)=O)NC(=O)[C@H](CC2CCCCC2)NC(=O)[C@H](CCCNC(=N)N)NC(=O)[C@H](CCCNC(=N)N)NC(=O)[C@H](CC(C)C)NC(=O)[C@H](CC2CCCCC2)NC(=O)[C@H](CCCNC(=N)N)NC1=O` (I: Ac-[Cha]CR[Cha]LRR[Cha]CR-NH2 / II: 5TAMRA-[Cha]CR[Cha]LRR[Cha]CR-NH2; disulfide I:2-II:9, I:9-II:2), the Drug uptake in data set [3] is recorded as 53%. As for `CC(=O)N[C@@H](CC1CCCCC1)C(=O)N[C@H]1CSSC[C@@H](C(=O)N[C@@H](CCCNC(=N)N)C(N)=O)NC(=O)[C@H](CC(C)C)NC(=O)[C@H](CCCNC(=N)N)NC(=O)[C@H](CCCNC(=N)N)NC(=O)[C@H](CC2CCCCC2)NC(=O)[C@H](CC2CCCCC2)NC(=O)[C@H](CCCNC(=N)N)NC(=O)[C@@H](NC(=O)[C@H](CC2CCCCC2)NC(=O)c2ccc3c(c2)C(=O)OC32c3ccc(N(C)C)cc3Oc3cc(N(C)C)ccc32)CSSC[C@@H](C(=O)N[C@@H](CCCNC(=N)N)C(N)=O)NC(=O)[C@H](CC(C)C)NC(=O)[C@H](CCCNC(=N)N)NC(=O)[C@H](CCCNC(=N)N)NC(=O)[C@H](CC2CCCCC2)NC(=O)[C@H](CC2CCCCC2)NC(=O)[C@H](CCCNC(=N)N)NC1=O` (I: Ac-[Cha]CR[Cha][Cha]RRLCR-NH2 / II: 5TAMRA-[Cha]CR[Cha][Cha]RRLCR-NH2; disulfide I:2-II:9, I:9-II:2), the Drug uptake in data set [3] is reported as 53%. The same measure, in the same setting: for `CC(=O)N[C@@H](CC1CCCCC1)C(=O)N[C@H]1CSSC[C@@H](C(=O)N[C@@H](CCCNC(=N)N)C(N)=O)NC(=O)[C@H](CC2CCCCC2)NC(=O)[C@H](CCCNC(=N)N)NC(=O)[C@H](CCCNC(=N)N)NC(=O)[C@H](CC2CCCCC2)NC(=O)[C@H](CC2CCCCC2)NC(=O)[C@H](CCCNC(=N)N)NC(=O)[C@@H](NC(=O)[C@H](CC2CCCCC2)NC(=O)c2ccc3c(c2)C(=O)OC32c3ccc(N(C)C)cc3Oc3cc(N(C)C)ccc32)CSSC[C@@H](C(=O)N[C@@H](CCCNC(=N)N)C(N)=O)NC(=O)[C@H](CC2CCCCC2)NC(=O)[C@H](CCCNC(=N)N)NC(=O)[C@H](CCCNC(=N)N)NC(=O)[C@H](CC2CCCCC2)NC(=O)[C@H](CC2CCCCC2)NC(=O)[C@H](CCCNC(=N)N)NC1=O` (I: Ac-[Cha]CR[Cha][Cha]RR[Cha]CR-NH2 / II: 5TAMRA-[Cha]CR[Cha][Cha]RR[Cha]CR-NH2; disulfide I:2-II:9, I:9-II:2) the value was 53%.
